From ChEMBL document CHEMBL1121898, “Potential antiestrogens. Synthesis and evaluation of mammary tumor inhibiting activity of 1,2-dialkyl-1,2-bis(3'-hydroxyphenyl)ethanes” (1981) come the findings set out here.

Where “and” joins values, the source holds several entries; their conditions need not be identical. Identical values can stand only once. Calls of active or inactive are those of the source.

Test [1] is filed under the species Rattus norvegicus. The test is described as follows: Percent change in DMBA-induced hormone-dependent mammary carcinoma tumor area at 2 mg after 28 days. It counts as functional. The procedure, abridged:
(§1)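 DMBA-induced, hormone-dependent mammary adenocarcinoma in SD rats. Rats bearing at least one tumor >140 mm² were placed in groups of ten. Compound was given sc as a single dose (mg/kg) daily Monday–Thursday and a double dose on Friday. Tumors were counted at the start and as new tumors; responses were scored as complete remission (not palpable), partial remission (≥50% reduction), no change or progression. Tumor area and body weight were recorded as % change.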

The species entered for test [2] is Rattus norvegicus. Put plainly: Percent unchanged tumor size of DMBA-induced hormone-dependent mammary carcinoma tumors in rats at 2 mg. The class given is functional.
For test [3], the species on record is Rattus norvegicus. Put plainly: Progression of DMBA-induced hormone-dependent mammary carcinoma tumors in rats at 2 mg. It counts as functional.
The species named for test [4] is Rattus norvegicus. The test is described as follows: Progression of DMBA-induced hormone-dependent mammary carcinoma tumors in rats at 4 mg. It counts as functional.
Test [5] is filed under the species Rattus norvegicus. Put plainly: Complete remission of DMBA-induced hormone-dependent mammary carcinoma tumors in rats at 1 mg. It counts as functional. The procedure, abridged:
(§2)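 Female SD rats bearing DMBA-induced, hormone-dependent mammary adenocarcinoma, with at least one tumor >140 mm², were grouped in tens. Dosing was sc per kg body weight: a single dose daily Monday–Thursday and a double dose Friday. Ovariectomy served as the comparison arm. Complete remission was defined as a tumor no longer palpable. Body weight and tumor area changes were also recorded.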

The test system of test [6] is MCF7. Put plainly: Inhibition of estrogen receptor positive MCF-7 cell proliferation as percent treated/control cell number after 10 days at 10e-6 M. It counts as functional, Homo sapiens. The gist of the method: (§3)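 MCF-7 cells were grown in McCoy's 5a medium with fetal bovine serum stripped by DCC (0.5 h, 45 °C). Compounds were dissolved in ethanol (final ≤0.5%) and diluted in complete medium. Cells were seeded at 5×10^4 cells/plate. On day 10, three replicate plates per group were counted by Coulter counter, three counts per plate. Percent T/C = test/control. In a retest, compounds were given at 10^-7 M with 17β-estradiol at 10^-7 or 10^-8 M.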

The test system of test [7] is MCF7. Put plainly: Inhibition of estrogen receptor positive MCF-7 cell proliferation as percent treated/control cell number after 10 days at 10e-7 M. It counts as functional, Homo sapiens. The gist of the method: as §3
For test [8], the system named is MCF7. Put plainly: Inhibition of estrogen receptor positive MCF-7 cell proliferation as percent treated/control cell number after 10 days at 10e-7 M with 10e-7 M 17-beta-estradiol. The class given is functional, Homo sapiens. The gist of the method: as §3
For test [9], the system named is MCF7. The test is described as follows: Inhibition of estrogen receptor positive MCF-7 cell proliferation as percent treated/control cell number after 10 days at 10e-8 M. It counts as functional, Homo sapiens. The gist of the method: as §3
The test system of test [10] is MCF7. Put plainly: Inhibition of estrogen receptor positive MCF-7 cell proliferation as cell number after 10 days at 10e-8 M. It counts as functional, Homo sapiens. The gist of the method:
as §3

The test system of test [11] is MCF7. Put plainly: Inhibition of estrogen receptor positive MCF-7 cell proliferation as cell number after 10 days at 10e-9 M. It counts as functional, Homo sapiens. The gist of the method:
as §3

Test [12] has as its system MCF7. The test is described as follows: Inhibition of estrogen receptor positive MCF-7 cell proliferation as percent treated/control cell number after 10 days at 10e-9 M. The class given is functional, Homo sapiens. The gist of the method:
as §3

Test [13] concerns MCF7. The test is described as follows: Inhibition of estrogen receptor positive MCF-7 cell proliferation as cell number after 10 days at 10e-6 M. It counts as functional, Homo sapiens. The procedure, abridged: as §3
Test [14] concerns MCF7. Put plainly: Inhibition of estrogen receptor positive MCF-7 cell proliferation as cell number after 10 days at 10e-7 M and 10e-8 M 17-beta-estradiol. It counts as functional, Homo sapiens. The gist of the method: as §3
The test system of test [15] is MCF7. Put plainly: (§4) Inhibition of estrogen receptor positive MCF-7 cell proliferation as cell number after 10 days at 10e-7 M. It counts as functional, Homo sapiens. The procedure, abridged: as §3
The test system of test [16] is MCF7. The description is as §4. The class given is functional, Homo sapiens. The procedure, abridged:
as §3
This is another data set of the same source.

The species named for test [17] is Mus musculus. Put plainly: Vaginal cornification test in mice at 0 ug; predominant cellular component leucocytes (diestrus). The class given is functional, organism-based. The procedure, abridged:
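Female NMRI mice (~15 g) were ovariectomized; castration was confirmed at 10 days by leucocyte smears. Mice were primed with estradiol 3-benzoate 0.2 μg, and only responders showing estrus were kept. Groups of three received sc test compound in 0.1 mL olive oil daily for 3 days. Saline vaginal smears were taken 6, 24, 30, 48 and 54 h after the last dose and scored by Allen-Doisy.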

The species entered for test [18] is Mus musculus. The test is described as follows: Predominant components of vaginal smear at a compound concentration of 50 ug was determined using vaginal cornification test; leucocytes (</= 50%), nucleated and cornified, nucleated cellscharacteristic of antiestrogens. The class given is functional, organism-based.
Test [19] deals with T1, Estrogen receptor (Mus musculus) (UniProt O08537+P19785). The test is described as follows: Estrogenic activity in uterotrophic test in mice at 0 ug (experiment 1). The class given is functional. The gist of the method: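 Uterine growth stimulation in immature female NMRI mice, 20 days old (14.5 ± 1.2 g), 10 per group. Test compound in 0.1 mL olive oil was given sc daily for 3 days. Uteri were excised 24 h after the final injection and weighed. Effect is reported as mean ± SD.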

For test [20], the target named is T1, Estrogen receptor (Mus musculus). The test is described as follows: Estrogenic activity in uterotrophic test in mice at 800 ug (experiment 2). The class given is functional. The gist of the method: (§5)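 Immature (20-day-old) female NMRI mice, 14.5 ± 1.2 g, randomized into groups of 10. Given the test compound sc daily for 3 days in 0.1 mL olive oil. Uteri removed 24 h after the last injection; uterine weight taken as the read-out, means ± SD. Dose in μg.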

For test [21] the target is unchanged. The test is described as follows: Inhibitory activity in mouse uterine weight test at 25 ug (experiment 2). It counts as functional. The procedure, abridged: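 Antiuterotrophic (Dorfman) assay in immature 20-day-old female NMRI mice, groups of 10. Uterine growth was stimulated with estrone (0.1 μg) and the test compound was given alongside it, sc daily for 3 days in 0.1 mL olive oil. Uteri were taken 24 h after the last dose. Uterine weight is reported as means ± SD and inhibition as % of the estrone-stimulated response.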

Test [22] relates to MCF7. The test is described as follows: Inhibition of estrogen receptor positive MCF-7 cell proliferation as percent treated/control cell number after 10 days at 10e-7 M and 10e-8 M 17-beta-estradiol. It counts as functional, Homo sapiens. The gist of the method:
as §3

The test system of test [23] is Estrogen receptor (Bos taurus). Put plainly: Displacement of [3H]estradiol from calf estrogen receptor. In general terms: In a radioligand displacement assay an active substance lowers the binding of a labelled ligand.
For test [24], the species on record is Rattus norvegicus. The test is described as follows: Complete remission of DMBA-induced hormone-dependent mammary carcinoma tumors in ovariectomised rats. The class given is functional. The procedure, abridged:
as §2

For test [25], the species on record is Rattus norvegicus. The test is described as follows: Percent change in body weight DMBA-induced hormone-dependent mammary carcinoma tumors in rats at 4.5 mg for 7 days. It counts as functional.
For test [26], the species on record is Rattus norvegicus. The test is described as follows: Partial remission of DMBA-induced hormone-dependent mammary carcinoma tumors in rats at 9 mg. The class given is functional. The procedure, abridged: as §1
For test [27], the species on record is Rattus norvegicus. Put plainly: Progression of DMBA-induced hormone-dependent mammary carcinoma tumors in rats at 9 mg. The class given is functional.
Test [28] is filed under the species Rattus norvegicus. The test is described as follows: Initial tumor number of DMBA-induced hormone-dependent mammary carcinoma in rats at 9 mg. It counts as functional. The procedure, abridged:
as §1

The species named for test [29] is Rattus norvegicus. Put plainly: Initial tumor number of DMBA-induced hormone-dependent mammary carcinoma in rats at 4.5 mg. The class given is functional. The gist of the method:
as §1

The target in test [30] is T1, Estrogen receptor (Mus musculus). Put plainly: Antiestrogenic activity in uterotrophic test in mice at 5 ug. The class given is functional. The procedure, abridged: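 Immature female NMRI mice, 20 days old (14.5 ± 1.2 g), randomly grouped 10 per group. Each received a daily sc injection for 3 days of 0.1 mL olive oil solution containing test compound, together with estrone to stimulate uterine growth. Uteri were removed 24 h after the last injection and weighed. Results are reported as % inhibition of the estrone-stimulated uterine weight gain, mean ± SD.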

Test [31] has the same target. The test is described as follows: Estrogenic activity in uterotrophic test in mice at 300 ug. The class given is functional. The procedure, abridged: as §5
For test [32], the species on record is Rattus norvegicus. The test is described as follows: Percent change in DMBA-induced hormone-dependent mammary carcinoma tumor area in ovariectomised rats after 28 days. It counts as functional. The procedure, abridged: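 DMBA-induced, hormone-dependent mammary adenocarcinoma in SD rats, with ovariectomy as the treatment. Rats bearing at least one tumor >140 mm² were placed in groups of ten. Tumors were counted at the start and as new tumors. Responses were scored as complete remission, partial remission (≥50% size reduction), no change or progression, with % change in tumor area and body weight.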

T1 sequence (O08537 whole entry, looked up): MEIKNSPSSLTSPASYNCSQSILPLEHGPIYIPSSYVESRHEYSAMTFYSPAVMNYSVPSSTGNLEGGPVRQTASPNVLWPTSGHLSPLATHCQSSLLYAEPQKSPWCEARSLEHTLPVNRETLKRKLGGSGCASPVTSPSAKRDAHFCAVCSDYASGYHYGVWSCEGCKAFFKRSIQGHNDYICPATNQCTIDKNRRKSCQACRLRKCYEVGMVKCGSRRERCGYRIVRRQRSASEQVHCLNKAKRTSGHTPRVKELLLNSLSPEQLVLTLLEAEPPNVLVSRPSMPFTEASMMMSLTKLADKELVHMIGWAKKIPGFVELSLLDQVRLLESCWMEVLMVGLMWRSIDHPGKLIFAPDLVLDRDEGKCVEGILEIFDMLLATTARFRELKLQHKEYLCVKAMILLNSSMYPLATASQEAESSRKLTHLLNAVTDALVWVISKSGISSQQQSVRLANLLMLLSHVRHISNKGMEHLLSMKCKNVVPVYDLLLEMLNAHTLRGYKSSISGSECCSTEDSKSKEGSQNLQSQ
T1 sequence (P19785 whole entry, looked up): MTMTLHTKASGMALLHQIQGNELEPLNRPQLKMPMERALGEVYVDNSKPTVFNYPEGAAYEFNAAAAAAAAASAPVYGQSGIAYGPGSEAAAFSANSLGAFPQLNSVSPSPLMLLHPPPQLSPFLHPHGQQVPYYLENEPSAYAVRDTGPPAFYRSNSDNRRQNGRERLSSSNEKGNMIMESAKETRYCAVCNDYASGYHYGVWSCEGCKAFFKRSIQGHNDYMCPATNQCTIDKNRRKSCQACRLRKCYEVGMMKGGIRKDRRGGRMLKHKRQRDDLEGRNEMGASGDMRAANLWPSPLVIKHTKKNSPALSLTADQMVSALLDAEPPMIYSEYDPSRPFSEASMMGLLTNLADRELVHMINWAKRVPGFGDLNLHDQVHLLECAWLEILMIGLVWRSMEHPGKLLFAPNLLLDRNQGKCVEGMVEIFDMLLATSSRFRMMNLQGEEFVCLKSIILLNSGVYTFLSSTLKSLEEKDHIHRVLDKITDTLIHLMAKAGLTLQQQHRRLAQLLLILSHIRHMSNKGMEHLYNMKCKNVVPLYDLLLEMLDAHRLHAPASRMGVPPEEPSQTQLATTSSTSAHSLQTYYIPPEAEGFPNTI

With `CCC(c1cccc(O)c1)C(CC)c1cccc(O)c1` (stereo in doubt; 20), in the test filed under Rattus norvegicus [1], the Change turned out to be 11%. For the same compound, the Tumors was found to be 30% in the test listed under Rattus norvegicus [2], 21% in the test listed under Rattus norvegicus [3], 10% in the test listed under Rattus norvegicus [4] and 21% in the test listed under Rattus norvegicus [5]. The T/C in the test on MCF7 [6] was 27%; in the test with MCF7 [7], 70% and 63%; in the test with MCF7 [8], 84%; in the test on MCF7 [9], 64%; in the test with MCF7 [12], 73%; in the test on MCF7 [22], 78%. In addition, the Cell number in the test with MCF7 [10] is on record as 27900; with MCF7 [11] it was 32100; with MCF7 [13] it was 11900; in the test with MCF7 [14], 5100; in the test on MCF7 [15], 4700; in the test on MCF7 [16] it was 27700. In addition, the outcome in the test listed under Mus musculus [17] was inactive. For the same compound, the Activity entry in the test listed under Mus musculus [18] was “Weak activity”. Moreover, the Effect came out at 10.7 in [19] and 30.8 in test [20]. The inhibition in test [21] amounted to 48%. Moreover, the Ka in test [23] stood at 2e+08 M⁻¹.
Regarding `CCCC(c1cccc(O)c1)C(CCC)c1cccc(O)c1` (stereo unspecified), the results for the Tumors in the test listed under Rattus norvegicus [24], in the test filed under Rattus norvegicus [26] and in the test filed under Rattus norvegicus [27] were 90%, 22% and 17%, respectively. Further, the results for the Change in the test listed under Rattus norvegicus [25] and in the test filed under Rattus norvegicus [32] were -1.1% and -99%, respectively. Besides, the No. of tumors in the test listed under Rattus norvegicus [28] came out at 22; in the test filed under Rattus norvegicus [29] it was 16. Further, the T/C with MCF7 [6] was 53%; with MCF7 [7], 66% and 68%; with MCF7 [8], 84%; in the test with MCF7 [9], 78%; with MCF7 [12] it was 71%; in the test with MCF7 [22], 93%. Further, the Cell number with MCF7 [10] came out at 34300; in the test with MCF7 [11] it was 30700; in the test with MCF7 [13] it was 23300; in the test on MCF7 [14] it was 6100; in the test with MCF7 [15] it was 4300; in the test with MCF7 [16] it was 29700. Further, the outcome in the test filed under Mus musculus [17] was inactive. In addition, the figures for the Effect in [30] and in [31] were 30.4 and 28.4, respectively. For the same compound, the Ka in test [23] turned out to be 9.1e+07 M⁻¹.

As usually defined, the T/C is the result in the treated group divided by that in the control group, in per cent. The inhibition is the relative decrease from the control value, in per cent. A high value points to a response far below the control.
